The text below walks through data of ChEMBL document CHEMBL2086300, “Synthesis and biological evaluation of imidazo[4,5-b]pyridine and 4-heteroaryl-pyrimidine derivatives as anti-cancer agents” (Eur J Med Chem, 2012).

Test [1] deals with MCF7. Briefly: Antiproliferative activity against human MCF7 cells after 72 hrs by MTT assay. It is filed as functional. The following applies: MCF7, 72 h. Summed up: (§1)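 HCT-116 and MCF-7 cells kept in RPMI-1640 plus 10% FBS. Cells exposed to compound for 72 h and read by MTT. GI50 obtained by non-linear regression.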
Test [2] relates to HCT-116. Briefly: Antiproliferative activity against human HCT116 cells after 72 hrs by MTT assay. Format: functional. The following applies: HCT-116, 72 h. Summed up: as §1
Test [3] has as its target Cyclin-dependent kinase 1/cyclin B1 (Homo sapiens, UniProt P06493). Briefly: Inhibition of CDK1/cyclin B by radiometric assay. It is filed as protein-complex assay. Summed up:
(§2)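 Radiometric kinase assay run as an outsourced profiling service. IC50 taken from 10-point dose-response curves. Apparent Ki calculated from IC50 and the kinase-specific Km(ATP). Data are means of two replicates.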

The target of test [4] is CDK9/cyclin T1 (Homo sapiens, UniProt P50750). Kind of test: Inhibition of CDK9/cyclin-T1 by radiometric assay. Format: protein-complex assay. The method, boiled down:
as §2

Test [5] addresses Cyclin-dependent kinase 7/ cyclin H (Homo sapiens, UniProt P50613). Kind of test: Inhibition of CDK7/cyclin-H by radiometric assay. Format: protein-complex assay. The method, boiled down: as §2
Test [6] in a line: Selectivity ratio of Ki for CDK1/cyclin B to Ki for CDK9/cyclin-T1. Summed up: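 Ratio of apparent Ki values for CDK1/cyclin B and CDK9/cyclin-T1. Each Ki comes from a radiometric assay, converted from 10-point-curve IC50 using Km(ATP), mean of two replicates.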
Test [7] deals with HCT-116. Kind of test: Cell cycle arrest in human HCT116 cells assessed as accumulation at pre-G1 phase at 10 times GI50 after 24 hrs by propidium iodide staining based flow cytometry. Format: functional. The method, boiled down:
(§3)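 HCT-116 cells treated for 24 h at GI50, 5 × GI50 or 10 × GI50 multiples. Cells fixed and stained with propidium iodide, then DNA content read by flow cytometry. Pre-G1 fraction taken as the dead-cell population.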
(A flow cytometer gives signals particle by particle.)

Test [8] deals with HCT-116. Kind of test: Induction of apoptosis in human HCT116 cells assessed as increase of caspase-3/7 activity at GI50 after 24 hrs. Format: functional, cell-based.
In test [9] the test system is HCT-116. Kind of test: Cell cycle arrest in human HCT116 cells at 5 times GI50 after 24 hrs by propidium iodide staining based flow cytometry. It is filed as functional. Summed up:
as §3

The subject of test [10] is HCT-116. Kind of test: Induction of apoptosis in human HCT116 cells assessed as induction of PARP cleavage at 5 to 50 uM after 24 hrs Western blot analysis. It is filed as functional, cell-based. Summed up: (§4)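 HCT-116 cells cultured with 5, 25 or 50 µM for 24 h. Lysates analysed by western blot, with β-actin as internal control.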
In general terms: In western blotting, separated proteins are transferred to a membrane and probed.

The test system of test [11] is HCT-116. Briefly: Induction of apoptosis in human HCT116 cells assessed as down-regulation of Mcl-1 level at 5 to 50 uM after 24 hrs Western blot analysis. Format: functional, cell-based. The method, boiled down: as §4
Test [12] deals with Cyclin-dependent kinase 7/ cyclin H (Homo sapiens) (UniProt P51946+P50613). Kind of test: Inhibition of CDK7/cyclin-H in human HCT116 cells assessed as RNAPII CTD phosphorylation at Ser-5 at 5 to 50 uM after 24 hrs by Western blotting analysis. Format: cell-based. The following applies: HCT-116. Summed up: as §4
Test [13] relates to HCT-116. Briefly: Induction of apoptosis in human HCT116 cells assessed as increase of caspase-3/7 activity at 5 to 10 times GI50 after 24 hrs. It is filed as functional, cell-based.
Test [14] relates to HCT-116. Kind of test: Cell cycle arrest in human HCT116 cells at GI50 after 24 hrs by propidium iodide staining based flow cytometry. It is filed as functional. The method, boiled down: as §3
In test [15] the target is CDK9/cyclin T1 (Homo sapiens) (UniProt O60563+P50750). Briefly: Inhibition of CDK9/cyclin-T1 in human HCT116 cells assessed as RNAPII CTD phosphorylation at Ser-2 at 5 to 50 uM after 24 hrs by Western blotting analysis. It is filed as cell-based. The following applies: HCT-116. The method, boiled down:
as §4

pKi: −log10 of the molar value. The source made the active and inactive calls. No cut-off for these calls is given here.

Chain of CDK9/cyclin T1 (O60563 whole entry): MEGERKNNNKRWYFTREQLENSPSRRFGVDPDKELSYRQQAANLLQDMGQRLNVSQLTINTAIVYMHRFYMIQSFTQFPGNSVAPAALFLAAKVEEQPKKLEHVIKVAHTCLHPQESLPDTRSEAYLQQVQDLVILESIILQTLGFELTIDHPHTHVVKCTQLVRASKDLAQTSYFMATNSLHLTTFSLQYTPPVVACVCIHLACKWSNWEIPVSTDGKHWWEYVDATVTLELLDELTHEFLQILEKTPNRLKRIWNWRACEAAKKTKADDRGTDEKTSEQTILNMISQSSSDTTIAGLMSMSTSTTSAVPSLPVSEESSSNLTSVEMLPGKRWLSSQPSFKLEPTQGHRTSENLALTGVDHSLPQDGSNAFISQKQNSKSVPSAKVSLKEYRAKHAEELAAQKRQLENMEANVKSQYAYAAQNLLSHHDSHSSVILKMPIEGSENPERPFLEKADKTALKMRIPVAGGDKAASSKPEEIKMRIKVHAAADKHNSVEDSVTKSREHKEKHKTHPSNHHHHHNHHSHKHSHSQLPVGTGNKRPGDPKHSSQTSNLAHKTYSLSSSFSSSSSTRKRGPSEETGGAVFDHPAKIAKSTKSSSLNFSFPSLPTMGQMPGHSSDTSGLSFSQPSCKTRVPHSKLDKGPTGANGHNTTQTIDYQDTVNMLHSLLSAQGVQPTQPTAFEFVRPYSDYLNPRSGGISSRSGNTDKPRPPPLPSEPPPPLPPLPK
Chain of CDK9/cyclin T1 (P50750 whole entry): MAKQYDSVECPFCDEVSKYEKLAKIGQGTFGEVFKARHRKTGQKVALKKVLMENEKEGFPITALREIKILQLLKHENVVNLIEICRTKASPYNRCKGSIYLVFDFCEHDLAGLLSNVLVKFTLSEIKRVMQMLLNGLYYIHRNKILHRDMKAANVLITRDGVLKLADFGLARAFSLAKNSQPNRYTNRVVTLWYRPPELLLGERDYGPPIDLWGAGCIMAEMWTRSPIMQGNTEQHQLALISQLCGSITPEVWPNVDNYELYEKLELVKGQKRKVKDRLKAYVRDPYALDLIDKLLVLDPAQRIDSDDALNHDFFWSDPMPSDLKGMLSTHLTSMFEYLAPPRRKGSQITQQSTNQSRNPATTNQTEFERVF
Chain of Cyclin-dependent kinase 7/ cyclin H (P51946 whole entry): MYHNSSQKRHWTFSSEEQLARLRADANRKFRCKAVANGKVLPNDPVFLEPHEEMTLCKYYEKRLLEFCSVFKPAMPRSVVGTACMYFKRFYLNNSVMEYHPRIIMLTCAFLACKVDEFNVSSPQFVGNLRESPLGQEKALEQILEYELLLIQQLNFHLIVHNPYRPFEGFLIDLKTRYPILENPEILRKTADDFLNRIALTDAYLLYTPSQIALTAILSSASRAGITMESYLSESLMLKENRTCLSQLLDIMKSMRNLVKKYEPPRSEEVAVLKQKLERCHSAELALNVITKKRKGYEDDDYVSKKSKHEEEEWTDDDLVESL
Chain of Cyclin-dependent kinase 7/ cyclin H (P50613 whole entry): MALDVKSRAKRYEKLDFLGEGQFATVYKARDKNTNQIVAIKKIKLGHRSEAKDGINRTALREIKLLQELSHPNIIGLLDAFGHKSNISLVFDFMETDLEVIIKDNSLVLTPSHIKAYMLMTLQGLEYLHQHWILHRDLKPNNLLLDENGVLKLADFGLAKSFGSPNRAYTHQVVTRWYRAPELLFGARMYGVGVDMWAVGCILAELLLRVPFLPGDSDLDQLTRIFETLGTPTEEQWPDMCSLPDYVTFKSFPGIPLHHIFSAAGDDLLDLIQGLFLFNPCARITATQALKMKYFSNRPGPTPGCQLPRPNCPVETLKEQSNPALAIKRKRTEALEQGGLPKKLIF
Chain of Cyclin-dependent kinase 1/cyclin B1 (P06493 whole entry): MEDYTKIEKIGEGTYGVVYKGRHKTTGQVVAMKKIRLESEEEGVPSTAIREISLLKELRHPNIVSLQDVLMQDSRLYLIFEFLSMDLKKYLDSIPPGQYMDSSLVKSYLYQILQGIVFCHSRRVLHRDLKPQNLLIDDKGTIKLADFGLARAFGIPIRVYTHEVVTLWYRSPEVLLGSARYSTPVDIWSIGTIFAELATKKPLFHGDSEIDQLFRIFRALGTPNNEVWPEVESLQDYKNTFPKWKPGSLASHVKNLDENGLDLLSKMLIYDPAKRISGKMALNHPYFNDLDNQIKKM
Chain of Cyclin-dependent kinase 1/cyclin B1 (P14635 whole entry, further chain): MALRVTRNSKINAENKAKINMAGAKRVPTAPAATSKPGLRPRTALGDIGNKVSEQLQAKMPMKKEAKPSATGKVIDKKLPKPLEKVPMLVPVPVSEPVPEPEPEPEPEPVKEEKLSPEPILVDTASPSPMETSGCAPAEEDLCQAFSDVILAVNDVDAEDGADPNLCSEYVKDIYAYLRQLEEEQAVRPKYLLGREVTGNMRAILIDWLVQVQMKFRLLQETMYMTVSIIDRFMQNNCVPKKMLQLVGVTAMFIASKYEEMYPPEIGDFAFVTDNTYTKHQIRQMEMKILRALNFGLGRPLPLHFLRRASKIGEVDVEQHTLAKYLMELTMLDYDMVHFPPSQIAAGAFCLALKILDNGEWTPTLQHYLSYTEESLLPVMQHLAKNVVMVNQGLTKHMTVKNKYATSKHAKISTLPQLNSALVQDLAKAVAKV

For `Cn1nc(-c2ccnc(Nc3ccc([N+](=O)[O-])cc3)n2)c2ccccc21`, the GI50 (as a rule, the concentration at which growth is held to half of that of the control) in test [1] was determined as 11.8 µM; in test [2] it was 8.22 µM.

Take `Brc1cccc(Nc2nc3ncccc3n2Cc2ccccc2)c1`: the GI50 in [1] worked out at 78.7 µM; in [2], 77.7 µM.

Take `Clc1cccc(Nc2nc3ncccc3n2Cc2ccccc2)c1`: the GI50 in test [1] was 43.5 µM; in [2] it was 36.3 µM.

For `Oc1ccc(Nc2nc3ncccc3n2Cc2ccccc2)cc1`, the figures for the GI50 in [1] and in [2] were 52.5 µM and 72.6 µM, respectively.

As for `CCCn1nc(-c2ccnc(Nc3cccc(S(N)(=O)=O)c3)n2)c2ccccc21`, the pKi (in general, −log10 of the Ki, conventionally taken in molar units) is 6.02 in [3], 6.55 in test [4] and < 5.30 in [5]. The GI50 in test [1] stood at 4.26 µM; in [2] it was 7.95 µM.

With `Cc1ccc(Nc2nc3ncccc3n2Cc2ccccc2)cc1[N+](=O)[O-]`, the concentration for 50% growth inhibition (GI50) is 27.8 µM in test [1] and 40.4 µM in test [2].

For the compound `CCc1nn(-c2ccnc(Nc3cccc(S(N)(=O)=O)c3)n2)c2ncccc12`, the figures for the GI50 in [1] and in test [2] were 73.2 µM and 65.1 µM, respectively.

In the case of `CCn1nc(-c2ccnc(Nc3ccc([N+](=O)[O-])cc3)n2)c2ccccc21`, the GI50 was determined as 24 µM in test [1] and 4.06 µM in [2].

Consider `Cn1nc(-c2ccnc(Nc3ccc(O)cc3)n2)c2ccccc21`, for which the GI50 is 8.91 µM in test [1] and 8.43 µM in [2].

For the compound `NS(=O)(=O)c1cccc(Nc2nccc(-c3nn(Cc4cccnc4)c4ccccc34)n2)c1`, the Ratio Ki in test [6] was 14. Further, the pKi was 5.34 in [3], 6.50 in test [4] and < 5.30 in test [5]. Moreover, the GI50 in [1] came to 5.27 µM; in test [2], 8.28 µM.

As to `O=[N+]([O-])c1cccc(Nc2nc3ncccc3n2Cc2ccccc2)c1`, the GI50 turned out to be 24.2 µM in [1] and 41.7 µM in test [2].

As for `CCCn1nc(-c2ccnc(Nc3ccc(O)cc3)n2)c2ccccc21`, the GI50 in test [1] was found to be 3.34 µM; in [2], 5.45 µM.

As for `Cn1nc(-c2ccnc(Nc3cccc(O)c3)n2)c2ccccc21`, the GI50 worked out at 28.2 µM in test [1] and 17.2 µM in test [2].

Regarding `NS(=O)(=O)c1cccc(Nc2nccc(-n3ncc4cccnc43)n2)c1`, the results for the GI50 in [1] and in test [2] were 6.93 µM and 14.6 µM, respectively.

For the compound `CCn1nc(-c2ccnc(Nc3cccc(S(N)(=O)=O)c3)n2)c2ccccc21`, the pKi was 6.33 in test [3], 6.81 in [4] and < 5.30 in [5]. The GI50 in test [1] turned out to be 7.26 µM; in [2], 9.01 µM.

Regarding `Cc1nn(-c2ccnc(Nc3cccc(S(N)(=O)=O)c3)n2)c2ncccc12`, the results for the GI50 in test [1] and in test [2] were 19.9 µM and 24.8 µM, respectively.

Regarding `CCn1nc(-c2ccnc(Nc3ccc(O)cc3)n2)c2ccccc21`, the GI50 in [1] was 5.78 µM; in test [2], 5.29 µM.

For `NS(=O)(=O)c1cccc(Nc2nccc(-n3ncc4ccccc43)n2)c1`, the outcome in [7], in [8], in test [10], in test [11] and in test [13] was Active. The outcome in test [9] and in [14] was inactive. Also, the pKi in test [3] was 7.28; in test [4], 7.77; in test [5] it was < 5.30. Also, the figures for the GI50 in test [1] and in [2] were 5.56 µM and 0.75 µM, respectively. Besides, the inhibition entry in test [12] is “inactive”. The inhibition result in test [15] was “Active”.

For the compound `NS(=O)(=O)c1ccc(Nc2nccc(-n3ncc4ccccc43)n2)cc1`, the pKi in [3] was 7.55; in test [4], 7.04; in [5] it was 6.48. Further, the GI50 was found to be 1.87 µM in test [1] and 0.59 µM in [2].

As to `NS(=O)(=O)c1ccc(Nc2nccc(-c3nn(Cc4cccnc4)c4ccccc34)n2)cc1`, the negative logarithm of the Ki (pKi) in test [3] is 6.54; in [4], 6.68; in test [5], < 5.30. For the same compound, the GI50 in test [1] worked out at 2.63 µM; in test [2], 5.13 µM.

`CCn1nc(-c2ccnc(Nc3cccc(O)c3)n2)c2ccccc21`: the figures for the GI50 in test [1] and in [2] were 33.5 µM and 36.6 µM, respectively.

As to `Clc1ccc(Nc2nc3ncccc3n2Cc2ccccc2)cc1`, the results for the GI50 in test [1] and in [2] were 48 µM and 59.5 µM, respectively.

For `CCn1nc(-c2ccnc(Nc3ccc(S(N)(=O)=O)cc3)n2)c2ccccc21`, the pKi was 7.26 in test [3], 6.60 in test [4] and < 5.30 in [5]. The values for the GI50 in test [1] and in [2] were 2.28 µM and 2.05 µM, respectively.

`NS(=O)(=O)c1ccc(Nc2nccc(-n3ncc4cccnc43)n2)cc1`: the values for the GI50 in test [1] and in test [2] were 7.02 µM and 8.04 µM, respectively.

Consider `CCn1nc(-c2ccnc(Nc3cccc([N+](=O)[O-])c3)n2)c2ccccc21`, for which the GI50 in test [1] amounted to 2.31 µM; in test [2], 2.82 µM.

With `COc1ccc(Nc2nc3ncccc3n2Cc2ccccc2)cc1`, the GI50 in [1] is 59.1 µM; in [2], 87.3 µM.

With `Cn1nc(-c2ccnc(Nc3cccc([N+](=O)[O-])c3)n2)c2ccccc21`, the GI50 in test [1] is 0.58 µM; in test [2] it was 0.49 µM.

For the compound `c1ccc(Cn2c(Nc3ccccc3)nc3cccnc32)cc1`, the GI50 in [1] worked out at 51.8 µM; in test [2], 60.2 µM.

In the case of `Cc1nn(-c2ccnc(Nc3ccc(S(N)(=O)=O)cc3)n2)c2ncccc12`, the figures for the GI50 in test [1] and in [2] were 8.64 µM and 8.84 µM, respectively.

As for `CCCn1nc(-c2ccnc(Nc3ccc(S(N)(=O)=O)cc3)n2)c2ccccc21`, the pKi in [3] is 6.90; in test [4], 6.75; in test [5], < 5.30. For the same compound, the GI50 worked out at 0.59 µM in test [1] and 6.74 µM in test [2].

For the compound `CCc1nn(-c2ccnc(Nc3ccc(S(N)(=O)=O)cc3)n2)c2ncccc12`, the GI50 in test [1] was found to be 0.88 µM; in [2] it was 6.34 µM.

Regarding `Cn1nc(-c2ccnc(Nc3ccc(Cl)cc3)n2)c2ccccc21`, the GI50 in test [1] was found to be 7.83 µM; in test [2], 8.73 µM.

As to `Cn1nc(-c2ccnc(Nc3ccc(S(N)(=O)=O)cc3)n2)c2ccccc21`, the pKi in test [3] was 7.02; in test [4] it was 6.85; in test [5], < 5.30. For the same compound, the GI50 in test [1] stood at 0.94 µM; in test [2], 2.28 µM.

For `c1ccc(Cn2c(Nc3ccccc3)nc3ncccc32)cc1`, the results for the GI50 in test [1] and in [2] were 52.5 µM and 64.7 µM, respectively.

Turning to `Cn1nc(-c2ccnc(Nc3cccc(Cl)c3)n2)c2ccccc21`, the figures for the GI50 in test [1] and in [2] were 5.97 µM and 6.4 µM, respectively.

For `Cc1ccc(Nc2nccc(-c3nn(C)c4ccccc34)n2)cc1`, the GI50 turned out to be 6.1 µM in test [1] and 8.64 µM in [2].

In the case of `Cc1cccc(Nc2nccc(-c3nn(C)c4ccccc34)n2)c1`, the GI50 in test [1] came out at 9.15 µM; in [2] it was 9.42 µM.

As to `Cn1nc(-c2ccnc(Nc3cccc(S(N)(=O)=O)c3)n2)c2ccccc21`, the pKi is 7.21 in test [3], 7.01 in test [4] and < 5.30 in test [5]. Further, the GI50 in [1] amounted to 2.27 µM; in [2], 1.98 µM.
